Results: ChEMBL document CHEMBL2029221, “Acylprolinamides: a new class of peptide deformylase inhibitors with in vivo antibacterial activity” (Bioorg Med Chem Lett, 2012)
≈ marks a conversion by molar mass, not a printed value.

Tests used:
Moraxella catarrhalis = assay: Antibacterial activity against Moraxella catarrhalis 1502 by broth microdilution method; assay type: functional
Outline: (§1)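 Broth microdilution following NCCLS document M7-A4. Serial two-fold dilutions from 0.06 to 64 mcg/ml were tested. The MIC was the lowest concentration preventing visible growth, with the endpoint read with the aid of a mirror reader.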

Streptococcus pneumoniae = assay: Antibacterial activity against Streptococcus pneumoniae 1629 by broth microdilution method; assay type: functional; outline: as §1
Haemophilus influenzae = assay: Antibacterial activity against Haemophilus influenzae Q1 by broth microdilution method; assay type: functional; outline: as §1
Peptide deformylase [1] = molecular target: T1, Peptide deformylase (Staphylococcus aureus, UniProt P68826); assay: Inhibition of Staphylococcus aureus PDF assessed as formate release from fMAS peptide substrate after 20 mins by formate dehydrogenase coupled assay
T1 sequence (P68826 whole entry): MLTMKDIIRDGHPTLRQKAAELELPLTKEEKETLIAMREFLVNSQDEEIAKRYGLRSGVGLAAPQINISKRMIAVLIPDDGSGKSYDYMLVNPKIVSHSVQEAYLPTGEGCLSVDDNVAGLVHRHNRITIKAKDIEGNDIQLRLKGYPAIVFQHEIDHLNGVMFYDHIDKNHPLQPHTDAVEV

Enterococcus faecalis = assay: Antibacterial activity against Enterococcus faecalis 7 by broth microdilution method; assay type: functional; outline: as §1
Peptide deformylase [2] = molecular target: T2, Peptide deformylase (Streptococcus pneumoniae serotype 4 (strain ATCC BAA-334 / TIGR4), UniProt Q9F2F0); assay: Inhibition of Streptococcus pneumoniae PDF assessed as formate release from fMAS peptide substrate after 20 mins by formate dehydrogenase coupled assay
T2 sequence (Q9F2F0 whole entry): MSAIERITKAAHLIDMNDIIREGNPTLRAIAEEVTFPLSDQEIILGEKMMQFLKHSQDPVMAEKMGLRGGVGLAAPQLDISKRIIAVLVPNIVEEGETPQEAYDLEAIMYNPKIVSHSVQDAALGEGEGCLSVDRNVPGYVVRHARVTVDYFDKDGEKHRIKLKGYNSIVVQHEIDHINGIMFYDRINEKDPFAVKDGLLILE

Staphylococcus aureus = assay: Antibacterial activity against Staphylococcus aureus Oxford by broth microdilution method; assay type: functional; outline: as §1
[3] = Inhibition of Haemophilus influenzae PDF assessed as formate release from fMAS peptide substrate after 20 mins by formate dehydrogenase coupled assay
Outline: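 Coupled assay in which formate released from the fMAS peptide is oxidized by formate dehydrogenase, reducing NAD to NADH, read as the rise in absorbance at 340. Reactions were started by adding PDF and velocities measured for 20 min at 25 °C. Values are the mean of at least 2 runs.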

[4] = Metabolic stability of the compound in human blood assessed as compound remaining at 2000 ng/mL after 2 hrs; assay type: ADME, tissue-based; conditions: read-out: Stability
Outline: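 Samples (n = 3) were spiked into fresh human blood at 2000 ng/mL, incubated at 37 °C for 120 min, and reported as % recovered at 2 h.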

| Compound | MIC (Moraxella catarrhalis) [µg/mL] | MIC (Streptococcus pneumoniae) [µg/mL] | MIC (Haemophilus influenzae) [µg/mL] | IC50 (Peptide deformylase [1]) [nM] | MIC (Enterococcus faecalis) [µg/mL] | IC50 (Peptide deformylase [2]) [nM] | MIC (Staphylococcus aureus) [µg/mL] | IC50 [3] [nM] | remaining at 2 h, 2000 ng/mL [4] [%] |
| --- | --- | --- | --- | --- | --- | --- | --- | --- | --- |
| CC(=O)NC(=O)[C@@H]1CCCN1C(=O)[C@H](CC1CCCC1)CN(O)C=O | ≤ 0.06 | 4 (≈ 11.3 µM) | 0.25 (≈ 0.707 µM) | 12 | 8 (≈ 22.6 µM) | 4 | 1 (≈ 2.83 µM) | 16 | – |
| COCC(=O)NC(=O)[C@@H]1CCCN1C(=O)[C@H](CC1CCCC1)CN(O)C=O | ≤ 0.06 | 4 (≈ 10.4 µM) | 0.125 (≈ 0.326 µM) | 8 | 16 (≈ 41.7 µM) | 1 | 4 (≈ 10.4 µM) | 13 | – |
| CC(C)CC(=O)NC(=O)[C@@H]1CCCN1C(=O)[C@H](CC1CCCC1)CN(O)C=O | ≤ 0.06 | 1 (≈ 2.53 µM) | 0.5 (≈ 1.26 µM) | 4 | 2 (≈ 5.06 µM) | 0.8 | 1 (≈ 2.53 µM) | 7 | – |
| O=CN(O)C[C@@H](CC1CCCC1)C(=O)N1CCC[C@H]1C(=O)NC(=O)C1CC1 | ≤ 0.06 | 1 (≈ 2.64 µM) | 0.125 (≈ 0.329 µM) | 2.3 | 2 (≈ 5.27 µM) | 1.2 | 0.5 (≈ 1.32 µM) | 5.5 | – |
| O=CN(O)C[C@@H](CC1CCCC1)C(=O)N1CCC[C@H]1C(=O)NC(=O)C1CCCC1 | ≤ 0.06 | 0.25 (≈ 0.613 µM) | 0.25 (≈ 0.613 µM) | 2.5 | 1 (≈ 2.45 µM) | 0.43 | 0.5 (≈ 1.23 µM) | 6.1 | – |
| O=CN(O)C[C@@H](CC1CCCC1)C(=O)N1CCC[C@H]1C(=O)NC(=O)C1CCCCC1 | ≤ 0.06 | 0.25 (≈ 0.593 µM) | 0.5 (≈ 1.19 µM) | 3.7 | 1 (≈ 2.37 µM) | 0.5 | 1 (≈ 2.37 µM) | 5.2 | – |
| COC(=O)NC(=O)[C@@H]1CCCN1C(=O)[C@H](CC1CCCC1)CN(O)C=O | ≤ 0.06 | 1 (≈ 2.71 µM) | 0.125 (≈ 0.338 µM) | 4.5 | 4 (≈ 10.8 µM) | 1.9 | 1 (≈ 2.71 µM) | 13 | – |
| CC(C)(C)NC(=O)NC(=O)[C@@H]1CCCN1C(=O)[C@H](CC1CCCC1)CN(O)C=O | ≤ 0.06 | 0.125 (≈ 0.304 µM) | 1 (≈ 2.44 µM) | 1.2 | 1 (≈ 2.44 µM) | 0.22 | 1 (≈ 2.44 µM) | 2.4 | – |
| O=CN(O)C[C@@H](CC1CCCC1)C(=O)N1CCC[C@H]1C(=O)NC(=O)NC1CCCC1 | ≤ 0.06 | 0.125 (≈ 0.296 µM) | 2 (≈ 4.73 µM) | 0.52 | 1 (≈ 2.37 µM) | 0.1 | 0.5 (≈ 1.18 µM) | 2 | 103 |
| C=CCNC(=O)NC(=O)[C@@H]1CCCN1C(=O)[C@H](CC1CCCC1)CN(O)C=O | ≤ 0.06 | 1 (≈ 2.54 µM) | 1 (≈ 2.54 µM) | 10 | 2 (≈ 5.07 µM) | 2.1 | 0.5 (≈ 1.27 µM) | 20 | – |
| O=CN(O)C[C@@H](CC1CCCC1)C(=O)N1CCC[C@H]1C(=O)NC(=O)NCCc1ccncc1 | ≤ 0.06 | 1 (≈ 2.18 µM) | 2 (≈ 4.35 µM) | 1.7 | 8 (≈ 17.4 µM) | 0.35 | 2 (≈ 4.35 µM) | 4.4 | – |
| NCCNC(=O)NC(=O)[C@@H]1CCCN1C(=O)[C@H](CC1CCCC1)CN(O)C=O | 2 (≈ 5.03 µM) | 16 (≈ 40.3 µM) | > 64 | 2.3 | > 64 | 0.38 | 16 (≈ 40.3 µM) | 7 | – |
| NC(=O)CCNC(=O)NC(=O)[C@@H]1CCCN1C(=O)[C@H](CC1CCCC1)CN(O)C=O | 0.5 (≈ 1.18 µM) | 8 (≈ 18.8 µM) | 2 (≈ 4.7 µM) | 3.3 | > 64 | 0.72 | 32 (≈ 75.2 µM) | 6.3 | – |
| O=CN(O)C[C@@H](CC1CCCC1)C(=O)N1CCC[C@H]1C(=O)NC(=O)NCCc1c[nH]cn1 | 0.5 (≈ 1.11 µM) | 8 (≈ 17.8 µM) | 16 (≈ 35.7 µM) | 1.3 | > 64 | 0.15 | 64 (≈ 143 µM) | 4.3 | – |

Continued, values first:

| MIC (Moraxella catarrhalis) [µg/mL] | MIC (Streptococcus pneumoniae) [µg/mL] | MIC (Haemophilus influenzae) [µg/mL] | IC50 (Peptide deformylase [1]) [nM] | MIC (Enterococcus faecalis) [µg/mL] | IC50 (Peptide deformylase [2]) [nM] | MIC (Staphylococcus aureus) [µg/mL] | IC50 [3] [nM] | remaining at 2 h, 2000 ng/mL [4] [%] | Compound |
| --- | --- | --- | --- | --- | --- | --- | --- | --- | --- |
| ≤ 0.06 | 2 (≈ 5.64 µM) | 0.125 (≈ 0.353 µM) | 2.2 | 4 (≈ 11.3 µM) | 0.91 | 2 (≈ 5.64 µM) | 4.8 | – | NC(=O)NC(=O)[C@@H]1CCCN1C(=O)[C@H](CC1CCCC1)CN(O)C=O |
| ≤ 0.06 | 2 (≈ 5.24 µM) | 0.5 (≈ 1.31 µM) | 5 | 4 (≈ 10.5 µM) | 1.5 | 2 (≈ 5.24 µM) | 10 | – | CC(C)C(=O)NC(=O)[C@@H]1CCCN1C(=O)[C@H](CC1CCCC1)CN(O)C=O |
| ≤ 0.06 | 1 (≈ 2.54 µM) | 1 (≈ 2.54 µM) | 5 | 8 (≈ 20.3 µM) | 0.7 | 1 (≈ 2.54 µM) | 9 | – | O=CN(O)C[C@@H](CC1CCCC1)C(=O)N1CCC[C@H]1C(=O)NC(=O)C1CCC1 |
| ≤ 0.06 | 0.5 (≈ 1.3 µM) | 0.25 (≈ 0.652 µM) | 2.2 | 2 (≈ 5.22 µM) | 0.54 | 0.5 (≈ 1.3 µM) | 7.7 | – | CCOC(=O)NC(=O)[C@@H]1CCCN1C(=O)[C@H](CC1CCCC1)CN(O)C=O |
| 1 (≈ 2.28 µM) | 8 (≈ 18.2 µM) | 16 (≈ 36.5 µM) | 5.9 | > 64 | 1.4 | > 64 | 2.7 | – | O=CN(O)C[C@@H](CC1CCCC1)C(=O)N1CCC[C@H]1C(=O)NC(=O)OC1CCNCC1 |
| ≤ 0.06 | 1 (≈ 2.71 µM) | 0.25 (≈ 0.679 µM) | 2.1 | 4 (≈ 10.9 µM) | 0.46 | 0.5 (≈ 1.36 µM) | 6.1 | – | CNC(=O)NC(=O)[C@@H]1CCCN1C(=O)[C@H](CC1CCCC1)CN(O)C=O |
| ≤ 0.06 | 1 (≈ 2.52 µM) | 2 (≈ 5.04 µM) | 1.6 | 4 (≈ 10.1 µM) | 0.31 | 1 (≈ 2.52 µM) | 3 | 99.7 | CC(C)NC(=O)NC(=O)[C@@H]1CCCN1C(=O)[C@H](CC1CCCC1)CN(O)C=O |
| ≤ 0.06 | 0.125 (≈ 0.306 µM) | 0.5 (≈ 1.22 µM) | 0.9 | 1 (≈ 2.45 µM) | 0.3 | 0.125 (≈ 0.306 µM) | 1.8 | – | O=CN(O)C[C@@H](CC1CCCC1)C(=O)N1CCC[C@H]1C(=O)NC(=O)NC1CCC1 |
| ≤ 0.06 | 0.125 (≈ 0.286 µM) | 4 (≈ 9.16 µM) | 0.93 | 2 (≈ 4.58 µM) | 0.2 | 0.5 (≈ 1.15 µM) | 4 | – | O=CN(O)C[C@@H](CC1CCCC1)C(=O)N1CCC[C@H]1C(=O)NC(=O)NC1CCCCC1 |
| ≤ 0.06 | 0.125 (≈ 0.281 µM) | 2 (≈ 4.5 µM) | 1.7 | 0.5 (≈ 1.12 µM) | 0.19 | 0.5 (≈ 1.12 µM) | 6.5 | – | O=CN(O)C[C@@H](CC1CCCC1)C(=O)N1CCC[C@H]1C(=O)NC(=O)NCc1ccccc1 |
| ≤ 0.06 | 0.25 (≈ 0.529 µM) | 8 (≈ 16.9 µM) | 1 | 2 (≈ 4.23 µM) | 0.19 | 0.5 (≈ 1.06 µM) | 4.1 | – | O=CN(O)C[C@@H](CC1CCCC1)C(=O)N1CCC[C@H]1C(=O)NC(=O)NCCCc1ccccc1 |
| ≤ 0.06 | 1 (≈ 2.18 µM) | 2 (≈ 4.35 µM) | 1.4 | > 64 | 0.37 | 2 (≈ 4.35 µM) | 4.7 | – | O=CN(O)C[C@@H](CC1CCCC1)C(=O)N1CCC[C@H]1C(=O)NC(=O)NCCc1cccnc1 |
| ≤ 0.06 | 0.5 (≈ 1.09 µM) | 1 (≈ 2.18 µM) | 1.4 | 4 (≈ 8.7 µM) | 0.35 | 1 (≈ 2.18 µM) | 5.9 | – | O=CN(O)C[C@@H](CC1CCCC1)C(=O)N1CCC[C@H]1C(=O)NC(=O)NCCc1ccccn1 |
| ≤ 0.06 | 1 (≈ 2.17 µM) | 2 (≈ 4.34 µM) | 1.4 | 8 (≈ 17.4 µM) | 0.41 | 2 (≈ 4.34 µM) | 6.1 | – | O=CN(O)C[C@@H](CC1CCCC1)C(=O)N1CCC[C@H]1C(=O)NC(=O)NCCc1cnccn1 |
| 0.125 (≈ 0.314 µM) | 2 (≈ 5.02 µM) | 0.5 (≈ 1.25 µM) | 3.8 | 32 (≈ 80.3 µM) | 1.1 | 4 (≈ 10 µM) | 8.8 | – | O=CN(O)C[C@@H](CC1CCCC1)C(=O)N1CCC[C@H]1C(=O)NC(=O)NCCO |
| 0.125 (≈ 0.303 µM) | 2 (≈ 4.85 µM) | 1 (≈ 2.42 µM) | 3.2 | 16 (≈ 38.8 µM) | 0.77 | 4 (≈ 9.7 µM) | 6.9 | – | O=CN(O)C[C@@H](CC1CCCC1)C(=O)N1CCC[C@H]1C(=O)NC(=O)NCCCO |
